# Reference: ChEMBL document CHEMBL1255284, “Aspergillus section Fumigati: antifungal susceptibility patterns and sequence-based identification” (2008)
# Numbered stars: 1 amine (or outer) side, 2 acyl side, 3 side chain; on linkers, the order of the positions; unused ones are H or OH. Bridge positions count the residues as written; N and C are the ends. Square brackets hold non-standard residues; d marks the D form. Peptide text beside a SMILES is read from it. * marks the point of attachment. hTyr(3S-OH,4S-OH,3'-OSO3H) = N[C@H](C(=O)O)[C@H](O)[C@@H](O)c1ccc(O)c(OS(=O)(=O)O)c1; Orn(4R-OH,5R-OH) = O=C([C@H](C[C@@H](O)[C@@H](O)N[*:3])N[*:1])[*:2]; Pro(3S-OH,4S-Me) = C[C@H]1CN[C@H](C(=O)O)[C@H]1O; X1 = CCCCCOc1ccc(-c2cc(-c3ccc(C(=O)*)cc3)no2)cc1; Gln(3R-OH) = NC(=O)C[C@@H](O)[C@H](N)C(=O)O; Hyp = O=C(O)[C@@H]1C[C@@H](O)CN1
# Legend:
# [1] = system: Aspergillus lentulus; test: Antimicrobial activity against Aspergillus lentulus isolate CNM-CM-3599 obtained from sputum of patient after 48 hrs by broth microdilution method; format: functional; conditions: isolate CNM-CM-3599, 48 h
# Outline: (§1)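 CLSI M38-A broth microdilution with modifications: RPMI 1640 with L-glutamine, 2% glucose, buffered to pH 7 with 0.165 M MOPS. Inoculum of 1 × 10^5 to 5 × 10^5 CFU/ml from 3- to 5-day-old cultures. Incubated 35°C, 48 h, humid. Visual reading with a mirror. MIC is complete growth inhibition; echinocandin MEC is hyphal morphological alteration. Azoles 8 to 0.015 μg/ml; others 16 to 0.03 μg/ml.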
# [2] = system: Aspergillus fumisynnematus; test: Antimicrobial activity against Aspergillus fumisynnematus isolate CNM-CM-4063 obtained from bronchoalveolar aspirate of patient after 48 hrs by broth microdilution method; format: functional; conditions: isolate CNM-CM-4063, Lung; outline: as §1
# [3] = system: Aspergillus lentulus; test: Antimicrobial activity against Aspergillus lentulus isolate CNM-CM-3538 obtained from sputum of patient after 48 hrs by broth microdilution method; format: functional; conditions: isolate CNM-CM-3538, 48 h; outline: as §1
# [4] = system: Aspergillus lentulus; test: Antimicrobial activity against Aspergillus lentulus isolate CNM-CM-4330 obtained from sputum of patient after 48 hrs by broth microdilution method; format: functional; conditions: isolate CNM-CM-4330, 48 h; outline: as §1
# [5] = system: Aspergillus lentulus; test: Antimicrobial activity against Aspergillus lentulus isolate CNM-CM-4428 obtained from skin of patient after 48 hrs by broth microdilution method; format: functional; conditions: isolate CNM-CM-4428, 48 h; outline: as §1
# [6] = system: Aspergillus viridinutans; test: Antimicrobial activity against Aspergillus viridinutans isolate CNM-CM-3147 obtained from oropharyngeal exudate of patient after 48 hrs by broth microdilution method; format: functional; conditions: isolate CNM-CM-3147, 48 h; outline: as §1
# [7] = system: Aspergillus lentulus; test: Antimicrobial activity against Aspergillus lentulus isolate CNM-CM-4420 obtained from nail of patient after 48 hrs by broth microdilution method; format: functional; conditions: isolate CNM-CM-4420, 48 h; outline: as §1
# [8] = system: Aspergillus lentulus; test: Antimicrobial activity against Aspergillus lentulus isolate CNM-CM-3537 obtained from sputum of patient after 48 hrs by broth microdilution method; format: functional; conditions: isolate CNM-CM-3537, 48 h; outline: as §1
# [9] = system: Neosartorya pseudofischeri; test: Antimicrobial activity against Neosartorya pseudofischeri isolate CNM-CM-3769 obtained from sputum of patient after 48 hrs by broth microdilution method; format: functional; conditions: Aspergillus thermomutatus
# Outline: (§2)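 CLSI M38-A broth microdilution with modifications: RPMI 1640 with L-glutamine, MOPS-buffered to pH 7, plus 2% glucose. Inoculum 1 × 10^5 to 5 × 10^5 CFU/ml from 3–5-day cultures. Incubated at 35°C for 48 h, humid. Read visually with a mirror. MIC = complete growth inhibition; echinocandin MEC = altered hyphal morphology. QC strain A. fumigatus ATCC 2004305.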
# [10] = system: Aspergillus viridinutans; test: Antimicrobial activity against Aspergillus viridinutans isolate CNM-CM-4518 obtained from nail of patient after 48 hrs by broth microdilution method; format: functional; conditions: isolate CNM-CM-4518, 48 h; outline: as §1
# [11] = system: Neosartorya pseudofischeri; test: Antimicrobial activity against Neosartorya pseudofischeri isolate CNM-CM-3914 obtained from nail of patient after 48 hrs by broth microdilution method; format: functional; conditions: Aspergillus thermomutatus, isolate CNM-CM-3914, 48 h; outline: as §2
# [12] = system: Aspergillus lentulus; test: Antimicrobial activity against Aspergillus lentulus isolate CNM-CM-4415 obtained from sputum of patient after 48 hrs by broth microdilution method; format: functional; conditions: isolate CNM-CM-4415, 48 h; outline: as §1
# [13] = system: Aspergillus lentulus; test: Antimicrobial activity against Aspergillus lentulus isolate CNM-CM-1290 obtained from sputum of patient after 48 hrs by broth microdilution method; format: functional; conditions: isolate CNM-CM-1290, 48 h; outline: as §1
# [14] = system: Aspergillus lentulus; test: Antimicrobial activity against Aspergillus lentulus isolate CNM-CM-3134 obtained from sputum of patient after 48 hrs by broth microdilution method; format: functional; conditions: isolate CNM-CM-3134, 48 h; outline: as §1
# [15] = system: Neosartorya pseudofischeri; test: Antimicrobial activity against Neosartorya pseudofischeri isolate CNM-CM-4060 obtained from sputum of patient after 48 hrs by broth microdilution method; format: functional; conditions: Aspergillus thermomutatus; outline: as §2
# [16] = system: Aspergillus fumigatiaffinis; test: Antimicrobial activity against Aspergillus fumigatiaffinis isolate CNM-CM-2280 obtained from sputum of patient after 48 hrs by broth microdilution method; conditions: isolate CNM-CM-2280, 48 h
# [17] = system: Aspergillus lentulus; test: Antimicrobial activity against Aspergillus lentulus isolate CNM-CM-4426 obtained from sputum of patient after 48 hrs by broth microdilution method; format: functional; conditions: isolate CNM-CM-4426, 48 h; outline: as §1
# [18] = system: Neosartorya hiratsukae; test: Antimicrobial activity against Neosartorya hiratsukae isolate CNM-CM-4328 obtained from cornea of patient after 48 hrs by broth microdilution method; format: functional; conditions: Aspergillus hiratsukae, isolate CNM-CM-4328, Cornea; outline: as §1
# [19] = system: Neosartorya hiratsukae; test: Antimicrobial activity against Neosartorya hiratsukae isolate CNM-CM-3303 obtained from skin of patient after 48 hrs by broth microdilution method; format: functional; conditions: Aspergillus hiratsukae, isolate CNM-CM-3303, 48 h; outline: as §1
# [20] = system: Neosartorya hiratsukae; test: Antimicrobial activity against Neosartorya hiratsukae isolate CNM-CM-3764 obtained from oropharyngeal exudate of patient after 48 hrs by broth microdilution method; format: functional; conditions: Aspergillus hiratsukae, isolate CNM-CM-3764, 48 h; outline: as §1
# [21] = system: Neosartorya pseudofischeri; test: Antimicrobial activity against Neosartorya pseudofischeri isolate CNM-CM-2270 obtained from sputum of patient after 48 hrs by broth microdilution method; format: functional; conditions: Aspergillus thermomutatus, isolate CNM-CM-2270, 48 h; outline: as §2
# [22] = system: Aspergillus lentulus; test: Antimicrobial activity against Aspergillus lentulus isolate CNM-CM-4387 obtained from sputum of patient after 48 hrs by broth microdilution method; format: functional; conditions: isolate CNM-CM-4387, 48 h; outline: as §1
# [23] = system: Neosartorya hiratsukae; test: Antimicrobial activity against Neosartorya hiratsukae isolate CNM-CM-3305 obtained from skin of patient after 48 hrs by broth microdilution method; format: functional; conditions: Aspergillus hiratsukae, isolate CNM-CM-3305, 48 h; outline: as §1
# [24] = system: Neosartorya hiratsukae; test: Antimicrobial activity against Neosartorya hiratsukae isolate CNM-CM-3740 obtained from oropharyngeal exudate of patient after 48 hrs by broth microdilution method; format: functional; conditions: Aspergillus hiratsukae, isolate CNM-CM-3740, 48 h; outline: as §1
# [25] = system: Aspergillus lentulus; test: Antimicrobial activity against Aspergillus lentulus isolate CNM-CM-3583 obtained from sputum of patient after 48 hrs by broth microdilution method; format: functional; conditions: isolate CNM-CM-3583, 48 h; outline: as §1
# [26] = system: Aspergillus lentulus; test: Antimicrobial activity against Aspergillus lentulus isolate CNM-CM-3364 obtained from bronchoalveolar lavage fluid of patient after 48 hrs by broth microdilution method; format: functional; conditions: isolate CNM-CM-3364, Lung; outline: as §1
# [27] = system: Aspergillus lentulus; test: Antimicrobial activity against Aspergillus lentulus isolate CNM-CM-4370 obtained from sputum of patient after 48 hrs by broth microdilution method; format: functional; conditions: isolate CNM-CM-4370, 48 h; outline: as §1
# [28] = system: Aspergillus fumigatus; test: Antimicrobial activity against Aspergillus fumigatus ATCC 2004305 after 48 hrs by broth microdilution method; format: functional; conditions: ATCC 2004305, 48 h
# [29] = system: Aspergillus fumigatiaffinis; test: Antimicrobial activity against Aspergillus fumigatiaffinis isolate CNM-CM-3227 obtained from bronchoalveolar lavage fluid of patient after 48 hrs by broth microdilution method; conditions: isolate CNM-CM-3227, Lung
structure (smiles),measurement,setting,value
CCC(C)n1ncn(-c2ccc(N3CCN(c4ccc(OCC5COC(Cn6cncn6)(c6ccc(Cl)cc6Cl)O5)cc4)CC3)cc2)c1=O (stereo not drawn) [ITRACONAZOLE],MIC,[1],0.5 µg/mL
same,MIC,[2],0.25 µg/mL
same,MIC,[3],8.25 µg/mL
same,MIC,[4],6 µg/mL
same,MIC,[5],7 µg/mL
same,MIC,[6],14.4 µg/mL
same,MIC,[7],8 µg/mL
same,MIC,[8],8.25 µg/mL
same,MIC,[9],8 µg/mL
same,MIC,[10],16 µg/mL
same,MIC,[11],16 µg/mL
same,MIC,[12],16 µg/mL
same,MIC,[13],9.25 µg/mL
same,MIC,[14],10.2 µg/mL
same,MIC,[15],11 µg/mL
same,MIC,[16],6.66 µg/mL
same,MIC,[17],6.66 µg/mL
same,MIC,[18],0.25 µg/mL
same,MIC,[19],0.12 µg/mL
same,MIC,[20],0.33 µg/mL
same,MIC,[21],8 µg/mL
same,MIC,[22],8 µg/mL
same,MIC,[23],0.185 µg/mL
same,MIC,[24],0.16 µg/mL
same,MIC,[25],0.43 µg/mL
same,MIC,[26],8 µg/mL
same,MIC,[27],8 µg/mL
same,MIC,[28],0.125 µg/mL
same,MIC,[29],8 µg/mL
"CCCCCOc1ccc(-c2cc(-c3ccc(C(=O)N[C@H]4C[C@@H](O)[C@@H](O)NC(=O)[C@@H]5[C@@H](O)[C@@H](C)CN5C(=O)[C@H]([C@H](O)CC(N)=O)NC(=O)[C@H]([C@H](O)[C@@H](O)c5ccc(O)c(OS(=O)(=O)O)c5)NC(=O)[C@@H]5C[C@@H](O)CN5C(=O)[C@H]([C@@H](C)O)NC4=O)cc3)no2)cc1 [MICAFUNGIN] (X1-[Orn(4R-OH,5R-OH)]T[Hyp][hTyr(3S-OH,4S-OH,3'-OSO3H)][Gln(3R-OH)][Pro(3S-OH,4S-Me)]; lactam 1-C)",minimal effective concentration,[1]; read-out: MEC,0.03 µg/mL
same,minimal effective concentration,[2]; read-out: MEC,0.03 µg/mL
same,minimal effective concentration,[3]; read-out: MEC,0.1 µg/mL
same,minimal effective concentration,[4]; read-out: MEC,0.03 µg/mL
same,minimal effective concentration,[5]; read-out: MEC,0.03 µg/mL
same,minimal effective concentration,[6]; read-out: MEC,0.2 µg/mL
same,minimal effective concentration,[7]; read-out: MEC,0.03 µg/mL
same,minimal effective concentration,[8]; read-out: MEC,0.04 µg/mL
same,minimal effective concentration,[9]; read-out: MEC,0.06 µg/mL
same,minimal effective concentration,[10]; read-out: MEC,0.03 µg/mL
same,minimal effective concentration,[11]; read-out: MEC,0.03 µg/mL
same,minimal effective concentration,[12]; read-out: MEC,0.03 µg/mL
same,minimal effective concentration,[13]; read-out: MEC,0.05 µg/mL
same,minimal effective concentration,[14]; read-out: MEC,0.07 µg/mL
same,minimal effective concentration,[15]; read-out: MEC,0.03 µg/mL
same,minimal effective concentration,[16]; read-out: MEC,0.04 µg/mL
same,minimal effective concentration,[17]; read-out: MEC,0.03 µg/mL
same,minimal effective concentration,[18]; read-out: MEC,0.03 µg/mL
same,minimal effective concentration,[19]; read-out: MEC,0.03 µg/mL
same,minimal effective concentration,[20]; read-out: MEC,0.04 µg/mL
same,minimal effective concentration,[21]; read-out: MEC,0.26 µg/mL
same,minimal effective concentration,[22]; read-out: MEC,0.03 µg/mL
same,minimal effective concentration,[23]; read-out: MEC,0.14 µg/mL
same,minimal effective concentration,[24]; read-out: MEC,0.03 µg/mL
same,minimal effective concentration,[25]; read-out: MEC,0.03 µg/mL
same,minimal effective concentration,[26]; read-out: MEC,0.03 µg/mL
same,minimal effective concentration,[27]; read-out: MEC,0.03 µg/mL
same,minimal effective concentration,[28]; read-out: MEC,0.03 µg/mL
same,minimal effective concentration,[29]; read-out: MEC,0.08 µg/mL
